Laboratory results reported in ChEMBL document CHEMBL3286367, “Synthesis of new class of spirocarbocycle derivatives by multicomponent domino reaction and their evaluation for antimicrobial, anticancer activity and molecular docking studies” (2014).
≈ marks a conversion by molar mass, not a printed value. Calls of active or inactive are those of the source. No cut-off for these calls is given here.

Experiments:
Shigella flexneri [1] = test: Antimicrobial activity against Shigella flexneri MTCC 1457 assessed as zone of inhibition at 1 mg/disc after 24 hrs incubation by disc diffusion assay; assay type: functional
In short: (§1)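 Inocula grown in Mueller Hinton broth for 24 h at 37 °C and swabbed onto Mueller Hinton agar. Discs carried 1 mg compound each and stood 30 min at room temperature before 24 h incubation at 37 °C. Solvent as negative control. Inhibition zones recorded in mm; experiment done twice.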

Micrococcus luteus [2] = test: Antimicrobial activity against Micrococcus luteus MTCC 106 assessed as absence of visible growth after 48 to 72 hrs; assay type: functional
Candida albicans = test: Antifungal activity against Candida albicans MTCC 227 assessed as zone of inhibition at 1 mg/disc after 48 hrs incubation by disc diffusion assay; assay type: functional
In short: (§2)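 Disc diffusion on Mueller Hinton agar with swabbed cultures, 1 mg compound per disc. Discs stood 30 min at room temperature for diffusion, then plates incubated 48 h at 28 °C. Solvent as negative control. Yeast pre-grown in Sabouraud dextrose broth at 28 °C for 48-72 h; filamentous fungal spores came from SDA slants grown 10 days at 28 °C. Zone diameters in mm; run twice.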

[3] = system: Staphylococcus epidermidis; test: Antimicrobial activity against Staphylococcus epidermidis MTCC 3615 assessed as absence of visible growth after 48 to 72 hrs; assay type: functional
Klebsiella aerogenes [4] = test: Antimicrobial activity against Enterobacter aerogenes MTCC 111 assessed as absence of visible growth after 48 to 72 hrs; assay type: functional
Shigella flexneri [5] = test: Antimicrobial activity against Shigella flexneri MTCC 1457 assessed as absence of visible growth after 24 hrs
Staphylococcus aureus [6] = test: Antimicrobial activity against Staphylococcus aureus MTCC 96 assessed as absence of visible growth after 48 to 72 hrs; assay type: functional
Salmonella typhimurium [7] = test: Antimicrobial activity against Salmonella typhimurium MTCC 1251 assessed as absence of visible growth after 48 to 72 hrs; assay type: functional, Salmonella enterica subsp. enterica serovar Typhimurium; conditions: Salmonella enterica
[8] = system: Staphylococcus epidermidis; test: Antimicrobial activity against Staphylococcus epidermidis MTCC 3615 assessed as zone of inhibition at 1 mg/disc after 24 hrs incubation by disc diffusion assay; assay type: functional; in short: as §1
Staphylococcus aureus [9] = test: Antimicrobial activity against methicillin-resistant Staphylococcus aureus assessed as zone of inhibition at 1 mg/disc after 24 hrs incubation by disc diffusion assay; assay type: functional
In short: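 Inoculum grown in Mueller Hinton broth 24 h at 37°C, swabbed onto Mueller Hinton agar and dried 10 min. Discs loaded at 1 mg/disc, then 30 min at room temperature for diffusion. Plates incubated 24 h at 37°C. Solvent negative control; streptomycin positive control. Zone of inhibition read in mm; experiment done twice.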

Micrococcus luteus [10] = test: Antimicrobial activity against Micrococcus luteus MTCC 106 assessed as zone of inhibition at 1 mg/disc after 24 hrs incubation by disc diffusion assay; assay type: functional; in short: as §1
Proteus vulgaris [11] = test: Antimicrobial activity against Proteus vulgaris MTCC 1771 assessed as zone of inhibition at 1 mg/disc after 24 hrs incubation by disc diffusion assay; assay type: functional; in short: as §1
Klebsiella aerogenes [12] = test: Antimicrobial activity against Enterobacter aerogenes MTCC 111 assessed as zone of inhibition at 1 mg/disc after 24 hrs incubation by disc diffusion assay; assay type: functional; in short: as §1
Klebsiella pneumoniae [13] = test: Antimicrobial activity against Klebsiella pneumonia MTCC 109 assessed as absence of visible growth after 24 hrs
Malassezia pachydermatis = test: Antifungal activity against Malassezia pachydermatis assessed as zone of inhibition at 1 mg/disc after 48 hrs incubation by disc diffusion assay; assay type: functional; in short: as §2
Staphylococcus aureus [14] = test: Antimicrobial activity against methicillin-resistant Staphylococcus aureus assessed as absence of visible growth after 48 to 72 hrs; assay type: functional
In short: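 Broth two-fold serial dilution in 96-well plates, 1000 to 7.81 µg/mL, compound dissolved in DMSO (2%). Inoculum grown in Mueller Hinton broth 24 h at 37°C. Streptomycin positive control. 5 µl of tested broth plated on MHA; MIC is the lowest concentration inhibiting visible growth on agar.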

Salmonella typhimurium [15] = test: Antimicrobial activity against Salmonella typhimurium MTCC 1251 assessed as zone of inhibition at 1 mg/disc after 24 hrs incubation by disc diffusion assay; assay type: functional, Salmonella enterica subsp. enterica serovar Typhimurium; in short: as §1
Staphylococcus aureus [16] = test: Antimicrobial activity against Staphylococcus aureus MTCC 96 assessed as zone of inhibition at 1 mg/disc after 24 hrs incubation by disc diffusion assay; assay type: functional; in short: as §1
Proteus vulgaris [17] = test: Antimicrobial activity against Proteus vulgaris MTCC 1771 assessed as absence of visible growth after 48 to 72 hrs; assay type: functional
Klebsiella pneumoniae [18] = test: Antimicrobial activity against Klebsiella pneumonia MTCC 109 assessed as zone of inhibition at 1 mg/disc after 24 hrs incubation by disc diffusion assay; assay type: functional; in short: as §1
[19] = system: Staphylococcus epidermidis; test: Antimicrobial activity against Staphylococcus epidermidis MTCC 3615 assessed as absence of visible growth after 24 hrs
Shigella flexneri [20] = test: Antimicrobial activity against Shigella flexneri MTCC 1457 assessed as absence of visible growth after 48 to 72 hrs; assay type: functional
Klebsiella pneumoniae [21] = test: Antimicrobial activity against Klebsiella pneumonia MTCC 109 assessed as absence of visible growth after 48 to 72 hrs; assay type: functional

SMILES | inhibition zone (IZ) (Shigella flexneri [1]) [mm] | MIC (Micrococcus luteus [2]) [mg/L] | inhibition zone (IZ) (Candida albicans) [mm] | MIC (Klebsiella aerogenes [4]) [mg/L] | MIC (Shigella flexneri [5]) [mg/L] | MIC (Staphylococcus aureus [6]) [mg/L] | MIC (Salmonella typhimurium [7]) [mg/L] | inhibition zone (IZ) [8] [mm] | inhibition zone (IZ) (Staphylococcus aureus [9]) [mm] | inhibition zone (IZ) (Micrococcus luteus [10]) [mm] | inhibition zone (IZ) (Proteus vulgaris [11]) [mm] | inhibition zone (IZ) (Klebsiella aerogenes [12]) [mm] | MIC (Klebsiella pneumoniae [13]) [mg/L] | inhibition zone (IZ) (Malassezia pachydermatis) [mm] | MIC (Staphylococcus aureus [14]) [mg/L] | inhibition zone (IZ) (Salmonella typhimurium [15]) [mm] | inhibition zone (IZ) (Staphylococcus aureus [16]) [mm] | MIC (Proteus vulgaris [17]) [mg/L] | inhibition zone (IZ) (Klebsiella pneumoniae [18]) [mm] | MIC [19] [mg/L] | other results
N#CC1=C(N)[C@]2(C(=O)Nc3ccccc32)[C@@H](c2ccc(Br)cc2)[C@@H]2CCCC=C12 | 8 | 1000 (≈ 2240 µM) | 10 | 250 (≈ 560 µM) | 1000 (≈ 2240 µM) | 250 (≈ 560 µM) | 250 (≈ 560 µM) | 10 | 12 | 8 | 9 | 15 | 500 (≈ 1120 µM) | 10 | 250 (≈ 560 µM) | 11 | 12 | 1000 (≈ 2240 µM) | 10 | – | MIC [3]: 500 mg/L (≈ 1120 µM)
Cc1ccc([C@H]2[C@@H]3CCC=C3C(C#N)=C(N)C23C(=O)c2ccccc2C3=O)cc1 (relative stereo) | 13 | 250 (≈ 657 µM) | 10 | 250 (≈ 657 µM) | – | 125 (≈ 329 µM) | 500 (≈ 1310 µM) | 14 | 12 | 12 | 16 | 15 | – | 13 | 250 (≈ 657 µM) | 10 | 17 | 125 (≈ 329 µM) | 15 | 250 (≈ 657 µM) | MIC (Shigella flexneri [20]): 250 mg/L (≈ 657 µM); MIC (Klebsiella pneumoniae [21]): 250 mg/L (≈ 657 µM)
N#CC1=C(N)C2(C(=O)c3ccccc3C2=O)[C@@H](c2ccoc2)[C@@H]2CCCC=C12 (relative stereo) | 14 | 125 (≈ 337 µM) | 13 | 250 (≈ 675 µM) | 250 (≈ 675 µM) | 250 (≈ 675 µM) | 500 (≈ 1350 µM) | 12 | 13 | 18 | 15 | 15 | 250 (≈ 675 µM) | 12 | 250 (≈ 675 µM) | 10 | 14 | 250 (≈ 675 µM) | 12 | 250 (≈ 675 µM) | –
CN[C@@H]1[C@H](O[C@H]2[C@H](O[C@H]3[C@H](O)[C@@H](O)[C@H](N=C(N)N)[C@@H](O)[C@@H]3N=C(N)N)O[C@@H](C)[C@]2(O)C=O)O[C@@H](CO)[C@H](O)[C@H]1O [STREPTOMYCIN] | 30 | 6.25 (≈ 10.7 µM) | – | 25 (≈ 43 µM) | 6.25 (≈ 10.7 µM) | 6.25 (≈ 10.7 µM) | 30 (≈ 51.6 µM) | 26 | 30 | 26 | 30 | 22 | – | – | 6.25 (≈ 10.7 µM) | 18 | 14 | 6.25 (≈ 10.7 µM) | 20 | – | MIC (Klebsiella pneumoniae [21]): 6.25 mg/L (≈ 10.7 µM); MIC [3]: 6.25 mg/L (≈ 10.7 µM)
Cc1ccc([C@H]2[C@@H]3CCCC=C3C(C#N)=C(N)C23C(=O)c2ccccc2C3=O)cc1 (relative stereo) | 8 | 1000 (≈ 2540 µM) | 10 | 250 (≈ 634 µM) | – | 250 (≈ 634 µM) | 250 (≈ 634 µM) | 10 | 11 | 9 | 10 | 13 | – | 11 | 250 (≈ 634 µM) | 14 | 10 | 500 (≈ 1270 µM) | 15 | 500 (≈ 1270 µM) | MIC (Shigella flexneri [20]): 1000 mg/L (≈ 2540 µM); MIC (Klebsiella pneumoniae [21]): 250 mg/L (≈ 634 µM)
COc1ccc([C@H]2[C@@H]3CCCC=C3C(C#N)=C(N)C23C(=O)CCCC3=O)cc1 (relative stereo) | 19 | 250 (≈ 664 µM) | 10 | 250 (≈ 664 µM) | 125 (≈ 332 µM) | 250 (≈ 664 µM) | 250 (≈ 664 µM) | 13 | 15 | 21 | 17 | 14 | – | 9 | 250 (≈ 664 µM) | 11 | 14 | 125 (≈ 332 µM) | 16 | – | MIC (Klebsiella pneumoniae [21]): 125 mg/L (≈ 332 µM); MIC [3]: 250 mg/L (≈ 664 µM)
N#CC1=C(N)C2(C(=O)c3ccccc3C2=O)[C@@H](c2ccccc2F)[C@@H]2CCC=C12 (relative stereo) | 10 | 250 (≈ 650 µM) | – | 250 (≈ 650 µM) | 250 (≈ 650 µM) | 250 (≈ 650 µM) | 250 (≈ 650 µM) | 17 | 16 | 12 | 14 | 15 | 250 (≈ 650 µM) | – | 125 (≈ 325 µM) | 12 | 14 | 250 (≈ 650 µM) | 15 | 125 (≈ 325 µM) | inhibition (Candida albicans): inactive; inhibition (Malassezia pachydermatis): inactive
Cc1ccc([C@H]2[C@@H]3CCCC=C3C(C#N)=C(N)[C@]23C(=O)Nc2ccccc23)cc1 | 9 | 1000 (≈ 2620 µM) | 8 | 250 (≈ 655 µM) | 1000 (≈ 2620 µM) | 250 (≈ 655 µM) | 1000 (≈ 2620 µM) | 12 | 9 | 8 | 12 | 13 | 500 (≈ 1310 µM) | 10 | 1000 (≈ 2620 µM) | 9 | 11 | 250 (≈ 655 µM) | 10 | 250 (≈ 655 µM) | –
N#CC1=C(N)C2(C(=O)c3ccccc3C2=O)[C@@H](c2cccc3ccccc23)[C@@H]2CCCC=C12 (relative stereo) | 21 | 62.5 (≈ 145 µM) | 10 | 125 (≈ 290 µM) | 62.5 (≈ 145 µM) | 250 (≈ 581 µM) | 125 (≈ 290 µM) | 15 | 21 | 22 | 19 | 17 | 125 (≈ 290 µM) | 9 | 62.5 (≈ 145 µM) | 18 | 12 | 125 (≈ 290 µM) | 17 | 125 (≈ 290 µM) | –
